Results from ChEMBL document CHEMBL5325427.
Converted amounts (≈) assume the structure as drawn. The source made the active and inactive calls. The rule behind the calls is not given here.

Key:
[1] = Stability in CD-1 mouse liver microsomes assessed as half life at 1 uM in presence of NADPH by LC-MS-MS analysis; format: ADME, Microsome
SARS-CoV-2 [2] = experiment: Antiviral activity against SARS CoV-2 HCoV-19/Egypt/NRC-1/2020 infected in human Caco-2 cells assessed as inhibition of ORFb1 RNA at 20 ug/ml pre-infected with virus for 1 hr followed by cell addition for 1 hr and measured after 1 to 12 hrs by RT-PCR analysis relative to control; format: functional; conditions: Severe acute respiratory syndrome coronavirus 2, HCoV-19/Egypt/NRC-1/2020, Caco-2, time 3-14 hrs
[3] = Toxicity in Balb/c mouse assessed as change in histological variation in lung at 12.5 to 25 mg/kg by H and E staining based analysis; format: organism-based; conditions: in vivo, dose 12.5-25 mg/kg
How it was run: (§1)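 After the 14-day daily intraperitoneal dosing (12.5 or 25 mg/kg, female Balb/c), liver, kidney, spleen, heart and lung were fixed 24 h in 10% neutral-buffered formalin and paraffin-embedded. Sections of 4 μm were stained with H&E. Lesions were scored nil 0, mild 1, moderate 2, severe 3.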

[4] = Toxicity in Balb/c mouse assessed as histological changes in liver by measuring toxicity score at 12.5 mg/kg by H and E staining based analysis; format: organism-based; conditions: in vivo; how it was run: as §1
[5] = Stability in human liver microsomes assessed as half life at 1 uM in presence of NADPH by LC-MS-MS analysis; format: ADME, Microsome
[6] = Toxicity in Balb/c mouse assessed as change in histological variation in spleen at 12.5 to 25 mg/kg by H and E staining based analysis; format: organism-based; conditions: in vivo, dose 12.5-25 mg/kg; how it was run: as §1
[7] = Stability in CD-1 mouse liver microsomes assessed as compound remaining at 1 uM measured after 60 mins in absence of NADPH by LC-MS-MS analysis; format: ADME, Microsome; conditions: read-out: Stability
How it was run: (§2)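 Compound was incubated in liver microsomes without NADPH. Percent remaining was measured after 60 min.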

[8] = Selectivity index, ratio of CC50 for African green monkey Vero E6 cells to IC50 for antiviral activity against SARS-CoV-2 NRC-03-nhCoV infected in african green monkey Vero E6 cells; format: toxicity, cell-based, Vero C1008; conditions: read-out: Ratio CC50/IC50
[9] = Toxicity in Balb/c mouse assessed as effect on total protein at 12.5 to 25 mg/kg; format: organism-based; conditions: in vivo, dose 12.5-25 mg/kg
How it was run: (§3)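 Female Balb/c mice were randomised to vehicle (0.5% DMSO in PBS) or 12.5 or 25 mg/kg intraperitoneally daily for 14 days, then followed 12 days after treatment. Body weight, haematology and blood chemistry were compared with vehicle controls; n = 3–5.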

[10] = Toxicity in Balb/c mouse assessed as effect on total bilirubin at 12.5 to 25 mg/kg; format: organism-based; conditions: in vivo, dose 12.5-25 mg/kg; how it was run: as §3
[11] = Toxicity in Balb/c mouse assessed as effect on glucose at 12.5 to 25 mg/kg; format: organism-based; conditions: in vivo, dose 12.5-25 mg/kg; how it was run: as §3
[12] = Toxicity in Balb/c mouse assessed as effect on ALT at 12.5 to 25 mg/kg; format: organism-based; conditions: in vivo, dose 12.5-25 mg/kg; how it was run: as §3
[13] = target: Replicase polyprotein 1ab (Severe acute respiratory syndrome coronavirus 2) (UniProt P0DTD1); experiment: Inhibition of SARS-CoV-2 3CLpro at 10 ug/ml preincubated with enzyme for 30 mins followed by substrate addition and measured after 4 hrs by fluorescence based analysis; conditions: dose 10.0 µg/ml, time 4.5 hrs
How it was run: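 Recombinant SARS-CoV-2 3CLpro (1.5 ng/μl) was pre-incubated with compound 30 min at RT. Fluorogenic substrate was added to a final 40 μM and incubated 4 h at RT. Fluorescence was read at Ex 360/Em 460 nm. Wells were run in triplicate and blank was subtracted.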

SARS-CoV-2 [14] = experiment: Antiviral activity against SARS-CoV-2 NRC-03-nhCoV infected in african green monkey Vero E6 cells assessed as inhibition of viral growth pre-infected cells with virus for 1 hr followed by compound addition for 1 hr and measured after 72 hrs by crystal violet staining based analysis; format: functional, organism-based; conditions: Severe acute respiratory syndrome coronavirus 2, NRC-03-nhCoV, Vero C1008
[15] = Stability in human microsomes assessed as compound remaining at 1 uM measured after 60 mins in absence of NADPH by LC-MS-MS analysis; format: ADME, Microsome; conditions: read-out: Stability; how it was run: as §2
[16] = Toxicity in Balb/c mouse assessed as change in histological variation in liver at 12.5 to 25 mg/kg by H and E staining based analysis; format: organism-based; conditions: in vivo, dose 12.5-25 mg/kg; how it was run: as §1
[17] = Selectivity index, ratio of CC50 for African green monkey Vero E6 cells to IC50 for antiviral activity against MERS-CoV NRCE-HKU270 infected in Vero E6 cells; format: toxicity, cell-based, Vero C1008; conditions: read-out: Ratio CC50/IC50
[18] = target: Replicase polyprotein 1ab (Severe acute respiratory syndrome coronavirus 2, UniProt P0DTD1); experiment: Inhibition of recombinant SARS CoV-2 PL protease assessed as deubiquitination activity using ubiquitinated fluorogenic as substrate incubated for 2 hrs followed by substrate addition for 1 hr by synergy TM HTX microplate reader analysis
[19] = Permeability of the compound across apical to basolateral side in human Caco-2 cells assessed as drug recovery at pH 6.5 to 7.4; format: ADME, cell-based; conditions: Caco-2, pH 6.5, read-out: Drug recovery
How it was run: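 Caco-2 cells (0.5 × 10^6/well) were grown 7 days on collagen-coated transwell filters. Compound was dosed at 50, 75 and 100 μM input in 1% DMSO/HBSS, apical pH 6.5 and basolateral pH 7.4. Samples were taken every 30 min for 2 h in duplicate and quantified by LC/MS/MS. Papp was calculated from receiver concentration, time, area and mid-point donor and receiver concentrations. Monolayer integrity required fluorescein Papp below 1.5 × 10−6 cm/s.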

[20] = Aqueous solubility of the compound in PBS buffer at pH 7.4 at 200 uM by microplate reader method; format: physicochemical
[21] = Toxicity in Balb/c mouse assessed as effect on body weight loss at 12.5 to 25 mg/kg, ip administered as multiple dose measured upto 15 days; format: organism-based; conditions: in vivo, 360 h, dose 12.5-25 mg/kg, time < 15 day; how it was run: as §3
[22] = Toxicity in Balb/c mouse assessed as effect on albumin at 12.5 to 25 mg/kg; format: organism-based; conditions: in vivo, dose 12.5-25 mg/kg; how it was run: as §3

For `COc1ccc2[nH]c3c(c2c1)C[C@]1(OC)CC[C@H]2c4[nH]c5ccccc5c4CCN2[C@@H]1C3`, the t1/2 [1] was > 1 h, the inhibition at 20 µg/mL (SARS-CoV-2 [2]) was > 70% and the Activity [3] was “Non-Toxic”. The Activity [4] was 0, the t1/2 [5] was > 1 h and the Activity [6] was “Non-Toxic”. For the same molecule, the remaining at 1 h, 1 µM [7] was 108%, the selectivity ratio [8] was 4.6 and the Activity [9] was “Non-Toxic”. The Activity [10] was “Non-Toxic”, the Activity [11] was “Non-Toxic” and the Activity [12] was “Non-Toxic”. The inhibition [13] was “inactive”, the IC50 (SARS-CoV-2 [14]) was 12.1 µg/mL (≈ 28.3 µM) and the remaining at 1 h, 1 µM [15] was 102%. For the same molecule, the Activity [16] was “Non-Toxic”, the selectivity ratio [17] was 8.96 and the IC50 [18] was 386 µM. For the same molecule, the recovery [19] was 77%, the solubility at 200 µM [20] was 166 µM (≈ 71 µg/mL) and the Activity [21] was “Non-Toxic”. For the same molecule, the Activity [22] was “Non-Toxic”.
